The test system of test [1] is Mycobacterium tuberculosis. In words: Antimycobacterial activity against isoniazid/rifampicin-resistant Mycobacterium tuberculosis MTB9160 after 7 days by microplate Alamar blue assay. It is filed as functional. The settings on record: MTB9160, 168 h. An outline of the steps: (§1)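 MABA against replicating M. tuberculosis. Cells grown to late log phase (70–100 Klett units) in 7H9 broth with 0.2% glycerol, 0.05% Tween 80 and 10% ADC. They were washed in PBS, filtered (8 µm) and frozen. Twofold compound dilutions received 2×10^5 CFU per well at 37 °C. Tween 80 and Alamar blue were added on day 7, then 16–24 h more. Fluorescence read at 530/590 nm. MIC = lowest concentration giving ≥90% fluorescence reduction versus bacterium-only controls.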
On the technique in general: The colour change of resazurin is a common sign of viable cells or microbes.

The test system of test [2] is Mycobacterium tuberculosis. In words: Antimycobacterial activity against isoniazid/rifampicin-resistant Mycobacterium tuberculosis MTB11168 after 7 days by microplate Alamar blue assay. As to conditions: MTB11168, 168 h. Type of test: functional. In short, it runs like this:
as §1

Converted amounts (≈) assume the structure as drawn. A value given as a limit tells only on which side of the number the result lay.

Usually MIC90 stands for the lowest concentration that inhibits either 90% of growth or 90% of the strains tested, depending on the study. `Cc1ccc2nc(C)c(C(=O)NCCOc3ccc(Br)cc3)n2c1`: the MIC90 in test [1] was 0.2 µM (≈ 0.0777 µg/mL); in test [2], less than 0.041 µM.
`COc1ccc(NCCNC(=O)c2c(C)nc3ccc(C)cn23)cc1`: the MIC90 in test [1] stood at 2.64 µM (≈ 0.893 µg/mL); in test [2] it was 1.47 µM (≈ 0.497 µg/mL).
Take `Cc1ccc2nc(C)c(C(=O)NCCNc3ccc(C(C)(C)C)cc3)n2c1`: the MIC90 is 0.57 µM (≈ 0.208 µg/mL) in test [1] and 1.37 µM (≈ 0.499 µg/mL) in test [2].
For `NNC(=O)c1ccncc1` [ISONIAZID], in that order: greater than 291 µM and greater than 291 µM.
For `CO[C@H]1/C=C/O[C@@]2(C)Oc3c(C)c(O)c4c(O)c(c(/C=N/N5CCN(C)CC5)c(O)c4c3C2=O)NC(=O)/C(C)=C\C=C\[C@H](C)[C@H](O)[C@@H](C)[C@@H](O)[C@@H](C)[C@H](OC(C)=O)[C@@H]1C` [RIFAMPIN] the same measures were greater than 57 µM and greater than 57 µM.

Values taken from ChEMBL document CHEMBL4118065, “Design, synthesis and antimycobacterial activity of novel imidazo[1,2-a]pyridine-3-carboxamide derivatives” (Eur J Med Chem, 2017).
